Values joined by “and” are separate entries in the source; they are usually repeats but may differ in a detail not shown here. Identical values can stand only once.
Tested on: Fibroblast
Test: Multiplex assay against human fibroblast
Type: toxicity, cell-based
Settings: number of replicates 2
Method in brief: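 Cells were classed with CellPathfinder machine-learning gating, first as Hoechst high-intensity objects or normal cells, then (normal cells) as healthy, pyknosed or fragmented nuclei, and finally (pyknosed cells) as mitotic or apoptotic. Staining of live cells at seeding used Hoechst33342, BioTracker Green Microtubule Cytoskeleton Dye, MitoTracker Red and Annexin V Alexa Fluor 680, with imaging on a CQ1 microscope at 37°C and 5% CO2 after compound addition. Tubulin, mitochondrial-mass and membrane-permeability phenotypes are per cents of healthy-nucleus cells.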

[1] = 12 h, 1 µM, compound concentration 1 uM
[2] = 12 h, 10 µM, compound concentration 10 uM
[3] = 24 h, 1 µM, compound concentration 1 uM
[4] = 24 h, 10 µM, compound concentration 10 uM
[5] = 48 h, 1 µM, compound concentration 1 uM
[6] = 48 h, 10 µM, compound concentration 10 uM

O=C1NC(=NCc2cccs2)SC1=Cc1ccc2ncccc2c1
Population Apoptotic (%) [1]: 31% and 38%
Population Fragmented Nuclei (%) [1]: 17% and 11%
Population Healthy Nuclei (%) [1]: 65% and 76%
Population Hoechst High Intensity Objects (%) [1]: 0%
Population Membrane Permeable-Phenotype (%) [1]: 4% and 3%
Population Mitochondria Different-Phenotype (%) [1]: 0%
Population Mitotic Cells (%) [1]: 68% and 61%
Population Normal (%) [1]: 100%
Population Pyknosed Nuclei (%) [1]: 16% and 12%
Population Tubulin-Different-Phenotype (%) [1]: 5% and 6%
Total Cell Count [1]: 193 and 211
Population Apoptotic (%) [2]: 50% and 51%
Population Fragmented Nuclei (%) [2]: 13% and 9%
Population Healthy Nuclei (%) [2]: 74% and 78%
Population Hoechst High Intensity Objects (%) [2]: 0%
Population Membrane Permeable-Phenotype (%) [2]: 2% and 4%
Population Mitochondria Different-Phenotype (%) [2]: 0% and 1%
Population Mitotic Cells (%) [2]: 50% and 48%
Population Normal (%) [2]: 100%
Population Pyknosed Nuclei (%) [2]: 12%
Population Tubulin-Different-Phenotype (%) [2]: 34% and 20%
Total Cell Count [2]: 190 and 238
Population Apoptotic (%) [3]: 42% and 26%
Population Fragmented Nuclei (%) [3]: 15% and 10%
Population Healthy Nuclei (%) [3]: 66% and 72%
Population Hoechst High Intensity Objects (%) [3]: 0%
Population Membrane Permeable-Phenotype (%) [3]: 2% and 6%
Population Mitochondria Different-Phenotype (%) [3]: 0%
Population Mitotic Cells (%) [3]: 57% and 73%
Population Normal (%) [3]: 100%
Population Pyknosed Nuclei (%) [3]: 18% and 17%
Population Tubulin-Different-Phenotype (%) [3]: 4% and 6%
Total Cell Count [3]: 183 and 219
Population Apoptotic (%) [4]: 69% and 61%
Population Fragmented Nuclei (%) [4]: 10% and 12%
Population Healthy Nuclei (%) [4]: 82% and 75%
Population Hoechst High Intensity Objects (%) [4]: 0%
Population Membrane Permeable-Phenotype (%) [4]: 4% and 2%
Population Mitochondria Different-Phenotype (%) [4]: 1% and 3%
Population Mitotic Cells (%) [4]: 30% and 38%
Population Normal (%) [4]: 100% and 99%
Population Pyknosed Nuclei (%) [4]: 6% and 12%
Population Tubulin-Different-Phenotype (%) [4]: 26% and 23%
Total Cell Count [4]: 191 and 241
Population Apoptotic (%) [5]: 65% and 75%
Population Fragmented Nuclei (%) [5]: 17% and 14%
Population Healthy Nuclei (%) [5]: 65% and 68%
Population Hoechst High Intensity Objects (%) [5]: 0%
Population Membrane Permeable-Phenotype (%) [5]: 2% and 3%
Population Mitochondria Different-Phenotype (%) [5]: 0%
Population Mitotic Cells (%) [5]: 34% and 25%
Population Normal (%) [5]: 99% and 100%
Population Pyknosed Nuclei (%) [5]: 17%
Population Tubulin-Different-Phenotype (%) [5]: 10% and 6%
Total Cell Count [5]: 185 and 211
Population Apoptotic (%) [6]: 73% and 62%
Population Fragmented Nuclei (%) [6]: 15% and 11%
Population Healthy Nuclei (%) [6]: 77% and 76%
Population Hoechst High Intensity Objects (%) [6]: 0%
Population Membrane Permeable-Phenotype (%) [6]: 0%
Population Mitochondria Different-Phenotype (%) [6]: 0% and 2%
Population Mitotic Cells (%) [6]: 26% and 37%
Population Normal (%) [6]: 100%
Population Pyknosed Nuclei (%) [6]: 7% and 11%
Population Tubulin-Different-Phenotype (%) [6]: 30% and 28%
Total Cell Count [6]: 201 and 239

Source: ChEMBL document CHEMBL5303300, “EUbOPEN Chemogenomics Library - Multiplex” (2023)
